Laboratory results taken from PMC11618456 (Nature Communications, 2024).

Key:
Cytotoxicity MTT assay = format: cell-based; conditions: human, A549 cells, CC50, half-cytotoxic concentration, 72 h, MTT; mean ± SD (n ≥ 3)
[1] = Metabolic stability in human liver microsomes; format: in vitro ADME; conditions: for Stability in HLM (% remaining) 30 min / Stability in HLM (% remaining) 60 min: 1 mg/mL HLM, 1 mM NADPH, 20 µM compound, mean ± SD
How it was run: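 Incubations in 1× PBS held 1 mg/mL HLM, 1 mM NADPH and 20 µM test compound at 37 °C for up to 60 min. Remaining compound was quantified by UPLC-QTOFMS, n = 3 per time point.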

Fech-mut mice [2] = assay: Safety after short-term treatment; format: in vivo, mouse; conditions: 100 mg/kg po, 5 days
Fech-mut mice [3] = assay: EPP-associated phototoxicity in Fech-mut mice after light exposure; format: in vivo, mouse
[4] = Pharmacokinetics in WT mice after oral treatment; format: in vivo, mouse; conditions: 100 mg/kg po, Fig. 1d
A549 cells = assay: Cytotoxicity MTT assay; format: cell-based; conditions: Table 1
ABCB1 = assay: Effect on ABCB1; format: in vivo, mouse; conditions: WT mice, 100 mg/kg po pretreatment, paclitaxel as substrate
ABCG2 = molecular target: T1, ABCG2 (Mus musculus, UniProt Q7TMS5); assay: PPIX efflux from RBCs of Fech-mut mice; format: cell-based; conditions: 10 µM, up to 3 h
T1 sequence (Q7TMS5 1-657): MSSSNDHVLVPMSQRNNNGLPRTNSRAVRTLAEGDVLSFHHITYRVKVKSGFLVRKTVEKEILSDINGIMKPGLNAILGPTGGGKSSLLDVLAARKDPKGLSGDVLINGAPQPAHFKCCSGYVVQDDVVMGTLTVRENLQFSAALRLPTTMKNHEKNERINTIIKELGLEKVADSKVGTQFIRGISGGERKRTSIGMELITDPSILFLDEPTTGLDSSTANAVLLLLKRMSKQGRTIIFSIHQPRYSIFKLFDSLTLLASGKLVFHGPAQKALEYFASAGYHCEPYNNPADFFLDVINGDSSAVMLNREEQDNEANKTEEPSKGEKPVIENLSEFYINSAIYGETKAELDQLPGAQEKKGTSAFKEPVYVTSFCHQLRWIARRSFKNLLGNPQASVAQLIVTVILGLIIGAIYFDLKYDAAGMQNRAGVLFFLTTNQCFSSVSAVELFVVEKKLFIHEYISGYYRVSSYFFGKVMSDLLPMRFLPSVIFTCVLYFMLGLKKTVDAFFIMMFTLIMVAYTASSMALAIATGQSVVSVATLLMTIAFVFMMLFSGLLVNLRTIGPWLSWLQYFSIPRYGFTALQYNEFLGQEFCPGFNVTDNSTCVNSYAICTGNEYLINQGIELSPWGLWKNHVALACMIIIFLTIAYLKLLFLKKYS
How it was run: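 Fech-mut mouse RBCs were cultured in phenol-red-free RPMI 1640 at 2 × 10^8 cells/well, 37 °C, gently shaken and light-protected, with or without 10 µM test compound for 1 or 3 h. Medium PPIX was read by fluorescence (ex 405 nm, em 630 nm) and expressed as % of RBC PPIX at time 0. n = 3 mice, duplicate incubations, mean ± SEM.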

WT mice = assay: Sub-chronic study; format: in vivo, mouse; conditions: 100 mg/kg po, 23 days
How it was run: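 Male wild-type mice aged 8 weeks got vehicle or test compound 100 mg/kg orally for 23 days (n = 4 per group), weighed daily before dosing. On day 24, blood, liver, kidney and spleen were collected for organ/body weight ratios. Serum ALT, AST and ALP were measured by enzymatic kits, and liver histology was assessed.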

in vitro = conditions: Fech-mut (BALB/c background), mouse, serum from Fech-mut mice treated with K31, oral, 100 mg/kg
[5] = system: PPIX in serum of Fech-mut mice; assay: PPIX distribution in serum of Fech-mut mice; format: in vivo, mouse; conditions: 100 mg/kg po

Compound: COc1ccc2c3c([nH]c2c1)[C@H](CC(C)C)N1C(=O)[C@H](CC(=O)N2CCCCC2)NC(=O)[C@@H]1C3 [K25]
- CC50 at 72 h (Cytotoxicity MTT assay): 26.5 ± 2.5 µM

Compound: COc1ccc2c3c([nH]c2c1)[C@H](CC(C)C)N1C(=O)[C@H](CC(=O)NC(C)(C)C)NC(=O)[C@@H]1C3 [K3]
- Stability in HLM (% remaining) 30 min [1]: 74 ± 25 % remaining
- Stability in HLM (% remaining) 60 min [1]: 60 ± 3 % remaining
- CC50 at 72 h (Cytotoxicity MTT assay): 58.9 ± 5.3 µM

Compound: COc1ccc2c3c([nH]c2c1)[C@H](CC(C)C)N1C(=O)[C@H](CC(=O)NC2CCCCC2)NC(=O)[C@@H]1C3 [K23]
- Stability in HLM (% remaining) 30 min [1]: 45 ± 2 % remaining
- Stability in HLM (% remaining) 60 min [1]: 26 ± 2 % remaining
- CC50 at 72 h (Cytotoxicity MTT assay): 46.6 ± 0.9 µM

Compound: COc1ccc2c3c([nH]c2c1)[C@H](CC(C)C)N1C(=O)[C@H](CC(=O)NC(C)C)NC(=O)[C@@H]1C3 [K31]
- PPIX levels in the liver (in words) (Fech-mut mice [2]): did not alter
- liver damage, alanine aminotransaminase (in words) (Fech-mut mice [2]): did not potentiate liver damage
- mean corpuscular hemoglobin in blood (in words) (Fech-mut mice [2]): no significant impact
- total hemoglobin in blood (in words) (Fech-mut mice [2]): no significant impact
- morphological changes in the liver and kidney (Fech-mut mice [2]; H&E): did not cause morphological changes
- withdrawal test: phototoxicity after K31 withdrawal (Fech-mut mice [3]; 100 mg/kg po days 1-4, then withdrawn, light continued days 5-8): recurrence of light-triggered phototoxicity was observed in the skin of Fech-mut mice from the second day of K31 withdrawal
- oxidative stress and inflammation in the skin (Fech-mut mice [3]; 100 mg/kg po, light exposure, once daily for 5 days): attenuated oxidative stress and inflammation
- light-triggered phototoxicity (gross appearance of the skin) (Fech-mut mice [3]; 30 and 100 mg/kg po, once daily for 5 days, both sexes): significantly decreased
- histological changes of skin (missing epidermis, damaged subepidermal collagen) (Fech-mut mice [3]; po pretreatment, light exposure, H&E, Sirius Red): prevented
- pharmacokinetic profile after oral treatment (in words) [4]: outstanding pharmacokinetic profiles
- Stability in HLM (% remaining) 30 min [1]: 65 ± 3 % remaining
- Stability in HLM (% remaining) 60 min [1]: 49 ± 9 % remaining
- metabolic stability (in words) ([1]; incubation with human liver microsomes, Fig. 1c): significantly improved
- cytotoxicity compared with other Ko143 analogs (A549 cells): less cytotoxic when compared to other Ko143 analogs
- CC50 at 72 h (Cytotoxicity MTT assay): > 100 µM
- inhibitory effect on ABCB1 (ABCB1): no inhibitory effect
- PPIX release from the RBCs of Fech-mut mice (in words) (ABCG2): markedly decreased
- biomarkers of liver toxicity (ALT, AST, ALP) (in words) (WT mice): did not alter
- growth (body weight gain) (in words) (WT mice): did not alter
- ratios of organ (liver, kidney, and spleen) to body weight (in words) (WT mice): did not alter
- fraction unbound at 16 h (in vitro): 0.0585
- PPIX in serum (in words) [5]: significant decrease

Compound: COc1ccc2c3c([nH]c2c1)[C@H](CC(C)C)N1C(=O)[C@H](CC(=O)NCc2ccccc2)NC(=O)[C@@H]1C3 [K33]
- Stability in HLM (% remaining) 30 min [1]: 37 ± 3 % remaining
- Stability in HLM (% remaining) 60 min [1]: 18 ± 1 % remaining
- CC50 at 72 h (Cytotoxicity MTT assay): 31.1 ± 3.7 µM
